Like-named read-outs stand apart in the source and are kept apart here.
Tests used:
MK5 [1] = target: T1, MK5 (Homo sapiens, UniProt Q8IW41); experiment: MK5 kinase activity against PRAKtide substrate peptide; format: biochemical; conditions: for inhibition of MK5 enzyme activity (in words): initial screening at 2 mM
T1 sequence (Q8IW41 1-473): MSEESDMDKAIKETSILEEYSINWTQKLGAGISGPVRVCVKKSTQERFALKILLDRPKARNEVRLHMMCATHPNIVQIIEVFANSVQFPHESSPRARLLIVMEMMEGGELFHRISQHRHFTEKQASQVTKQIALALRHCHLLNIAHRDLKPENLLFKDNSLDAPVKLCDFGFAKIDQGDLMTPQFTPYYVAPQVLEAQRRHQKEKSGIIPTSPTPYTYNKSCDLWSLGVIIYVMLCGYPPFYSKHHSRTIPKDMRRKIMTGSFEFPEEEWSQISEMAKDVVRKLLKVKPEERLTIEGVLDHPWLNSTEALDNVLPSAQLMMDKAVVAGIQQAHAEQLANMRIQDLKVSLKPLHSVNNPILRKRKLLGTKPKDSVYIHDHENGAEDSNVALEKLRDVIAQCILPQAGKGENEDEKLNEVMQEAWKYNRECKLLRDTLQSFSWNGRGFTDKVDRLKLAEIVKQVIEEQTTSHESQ

[2] = system: PKA-induced nuclear export of MK5; experiment: PKA-induced nuclear export of EGFP-MK5 in PC12 cells; format: cell-based; conditions: 10 μM forskolin, 30 min, no compound 11, untreated control 6%
In short: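 PC12 cells were grown in F-12K with 2 mM L-glutamine, 1.5 g/l sodium bicarbonate, 15% horse serum, 2.5% fetal calf serum, penicillin and streptomycin. They were transfected with EGFP-MK5 by nucleofection, then left untreated or pretreated with 20 μM test compound. Next came 10 μM forskolin for 30 min. Cells were fixed in 4% formaldehyde for 10 min and washed in PBS. Several hundred cells were scored by confocal microscopy for nuclear plus cytosolic EGFP-MK5.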

MK5 [3] = target: T1, MK5; conditions: read-out: IC50 MK5; cited from earlier work
ERK2 = ERK2 (Homo sapiens, UniProt P28482); conditions: 10 μM; cited from earlier work
DYRK1A [4] = target: T2, DYRK1A (Homo sapiens, UniProt Q13627); conditions: 10 μM; cited from earlier work
ROCK-II = conditions: 10 μM; cited from earlier work
PDK1 [5] = target: T3, PDK1 (Homo sapiens, UniProt O15530); conditions: 10 μM; cited from earlier work
T3 sequence (O15530 1-556): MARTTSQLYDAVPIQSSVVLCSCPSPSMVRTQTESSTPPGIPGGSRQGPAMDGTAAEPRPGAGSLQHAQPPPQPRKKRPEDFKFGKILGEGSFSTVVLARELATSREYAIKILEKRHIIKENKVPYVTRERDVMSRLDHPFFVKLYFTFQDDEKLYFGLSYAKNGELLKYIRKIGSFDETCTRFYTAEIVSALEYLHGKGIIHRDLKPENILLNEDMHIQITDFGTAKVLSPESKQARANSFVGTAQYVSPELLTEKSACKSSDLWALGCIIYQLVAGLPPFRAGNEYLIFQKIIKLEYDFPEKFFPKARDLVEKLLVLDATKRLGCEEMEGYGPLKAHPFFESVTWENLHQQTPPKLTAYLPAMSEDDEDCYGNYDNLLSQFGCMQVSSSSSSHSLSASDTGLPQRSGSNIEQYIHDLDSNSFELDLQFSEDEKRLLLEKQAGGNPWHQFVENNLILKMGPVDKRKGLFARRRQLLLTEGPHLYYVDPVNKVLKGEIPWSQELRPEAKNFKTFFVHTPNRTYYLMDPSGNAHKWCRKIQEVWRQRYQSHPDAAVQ

MK5 [6] = target: T1, MK5; conditions: read-out: IC50 MK5; cited from earlier work; remark: listed apart in the source
Aurora B = conditions: 10 μM; cited from earlier work
DYRK1A [7] = target: T2, DYRK1A; conditions: 10 μM; cited from earlier work; remark: listed apart in the source
IKKβ = conditions: 10 μM; cited from earlier work
MK3 = MK3 (Homo sapiens, UniProt Q16644); conditions: 10 μM; cited from earlier work
ERK8 = conditions: 10 μM; cited from earlier work
GSK3β = conditions: 10 μM; cited from earlier work
RSK2 = conditions: 10 μM; cited from earlier work
MSK1 = conditions: 10 μM; cited from earlier work
p70^S6K = conditions: 10 μM; cited from earlier work
PDK1 [8] = target: T3, PDK1; conditions: 10 μM; cited from earlier work; remark: listed apart in the source
PHK = conditions: 10 μM; cited from earlier work
PKA = PKA (Homo sapiens, UniProt P17612); conditions: 10 μM; cited from earlier work
PKB2 = conditions: 10 μM; cited from earlier work
PLK1 = PLK1 (Homo sapiens, UniProt P53350); conditions: 10 μM; cited from earlier work
p38δ = conditions: 10 μM; cited from earlier work
smMLCK = conditions: 10 μM; cited from earlier work

Chain of PLK1 (P53350 whole entry): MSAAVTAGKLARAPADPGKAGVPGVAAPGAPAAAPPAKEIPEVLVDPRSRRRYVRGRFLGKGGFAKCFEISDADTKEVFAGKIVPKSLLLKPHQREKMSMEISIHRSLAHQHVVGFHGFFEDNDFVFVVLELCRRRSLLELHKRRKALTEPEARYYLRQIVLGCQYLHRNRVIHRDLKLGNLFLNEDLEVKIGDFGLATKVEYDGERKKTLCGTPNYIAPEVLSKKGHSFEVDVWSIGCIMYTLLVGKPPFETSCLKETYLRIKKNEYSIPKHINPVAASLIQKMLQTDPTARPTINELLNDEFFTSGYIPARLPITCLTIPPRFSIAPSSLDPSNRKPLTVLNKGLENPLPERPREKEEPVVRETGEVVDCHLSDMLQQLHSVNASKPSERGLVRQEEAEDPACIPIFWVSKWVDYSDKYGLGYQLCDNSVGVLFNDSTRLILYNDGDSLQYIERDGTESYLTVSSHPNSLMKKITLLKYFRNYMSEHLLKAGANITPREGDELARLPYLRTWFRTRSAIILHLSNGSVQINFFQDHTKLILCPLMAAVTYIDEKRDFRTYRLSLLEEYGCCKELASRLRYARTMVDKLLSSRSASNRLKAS
Chain of MK3 (Q16644 whole entry, species assumed): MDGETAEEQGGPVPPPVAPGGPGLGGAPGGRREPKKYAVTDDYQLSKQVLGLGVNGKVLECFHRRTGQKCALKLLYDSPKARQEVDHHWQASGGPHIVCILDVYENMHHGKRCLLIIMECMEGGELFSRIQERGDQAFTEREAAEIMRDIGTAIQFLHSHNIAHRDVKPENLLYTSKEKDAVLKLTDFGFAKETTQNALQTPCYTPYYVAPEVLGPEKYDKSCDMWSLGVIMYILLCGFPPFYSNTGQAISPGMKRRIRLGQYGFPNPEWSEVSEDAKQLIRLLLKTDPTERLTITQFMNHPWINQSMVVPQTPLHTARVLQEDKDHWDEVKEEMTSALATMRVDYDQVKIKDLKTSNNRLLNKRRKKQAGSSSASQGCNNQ
Chain of ERK2 (P28482 whole entry): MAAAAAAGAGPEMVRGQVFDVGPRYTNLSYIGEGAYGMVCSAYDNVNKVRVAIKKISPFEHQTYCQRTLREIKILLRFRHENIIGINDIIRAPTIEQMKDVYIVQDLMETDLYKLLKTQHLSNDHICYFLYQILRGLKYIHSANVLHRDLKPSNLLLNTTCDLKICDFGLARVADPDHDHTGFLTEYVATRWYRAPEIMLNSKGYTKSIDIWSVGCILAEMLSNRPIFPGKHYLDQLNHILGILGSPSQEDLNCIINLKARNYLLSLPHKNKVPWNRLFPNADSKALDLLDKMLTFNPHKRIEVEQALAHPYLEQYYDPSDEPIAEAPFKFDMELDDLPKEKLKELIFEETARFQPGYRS

CCN1C[C@]2(COC)[C@H](O)C[C@H](OC)[C@@]34[C@@H]5C[C@@]6(O)[C@H](OC(=O)c7ccccc7)[C@@H]5[C@@](OC(C)=O)([C@@H]([C@H](OC)[C@H]23)[C@@H]14)[C@@H](O)[C@@H]6OC [Compound 6, aconitine]
inhibition of MK5 enzyme activity (in words) (MK5 [1]): completely blocked

C=C[C@@]1(C)CC(=O)[C@]2(O)[C@@]3(C)[C@@H](O)CCC(C)(C)[C@@H]3[C@H](O)[C@H](OC(C)=O)[C@@]2(C)O1 [forskolin]
cells displaying both nuclear and cytosolic EGFP-MK5 [2]: approximately 84%
cells displaying both nuclear and cytosolic EGFP-MK5 ([2]; listed as Forskolin): 84%

O=C(O[C@@H]1Cc2c(O)cc(O)cc2O[C@@H]1c1cc(O)c(O)c(O)c1)c1cc(O)c(O)c(O)c1 [EGCG, epigallocatechin gallate]
IC50 (MK5 [3]): < 10 µM
inhibition of in vitro kinase activity of ERK2 (ERK2): ~ 90%
inhibition of in vitro kinase activity of DYRK1A (DYRK1A [4]): ~ 90%
inhibition of in vitro kinase activity of ROCK-II (ROCK-II): ~ 90%
inhibition of in vitro kinase activity of PDK1 (PDK1 [5]): ~ 90%

CCN1C[C@]2(COC)[C@H](O)C[C@H](OC)[C@]34C1[C@H]([C@H](OC)[C@H]23)[C@]1(O)[C@H]2[C@@H](O)[C@](O)(C[C@H]24)[C@@H](OC)[C@@H]1O [Compound 8, aconine]
Ki (MK5 [1]): 301 µM
IC50 MK5 (in words) (MK5 [1]; dose-response, PRAKtide substrate): in the mM range
inhibition of MK5 enzyme activity (in words) (MK5 [1]): completely blocked
mode of inhibition against ATP (MK5 [1]; varying ATP concentrations, Lineweaver-Burk): ATP-competitive

COc1ccc(C=CC(=O)c2c(O)cc(OC)cc2OC)cc1 [flavokavain A]
IC50 (MK5 [6]): 10 µM
inhibition of Aurora B (in words, relative to MK5) (Aurora B): more or to a similar extent
inhibition of DYRK1A (in words, relative to MK5) (DYRK1A [7]): more or to a similar extent
inhibition of IKKβ (in words, relative to MK5) (IKKβ): more or to a similar extent
inhibition of MK3 (in words, relative to MK5) (MK3): more or to a similar extent
inhibition of ERK8 (ERK8): 40–70%
inhibition of GSK3β (GSK3β): 40–70%
inhibition of RSK2 (RSK2): 40–70%
inhibition of MSK1 (MSK1): 40–70%
inhibition of p70^S6K (p70^S6K): 40–70%
inhibition of PDK1 (PDK1 [8]): 40–70%
inhibition of PHK (PHK): 40–70%
inhibition of PKA (PKA): 40–70%
inhibition of PKB2 (PKB2): 40–70%
inhibition of PLK1 (PLK1): 40–70%
inhibition of p38δ (p38δ): 40–70%
inhibition of smMLCK (smMLCK): 40–70%
